# How the values were obtained:
# Adenosine receptor A2a [1] = target: T1, Adenosine receptor A2a (Rattus norvegicus, UniProt P30543); assay: Displacement of [3H]-MSX-2 from Adenosine A2A receptor of rat striatal membranes; format: cell membranes, Membrane
# Summary of the method: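 Rat striatal membranes (protein ca. 70 µg/mL) were incubated with 1 nM [3H]MSX-2 in 50 mM Tris-HCl, pH 7.4, for 30 min at 23 °C. […] Filtration was on PEI-presoaked GF/B filters with scintillation counting. Seven to nine concentrations (DMSO stock) spanned 3 log units; three experiments, each in duplicate.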
# Adenosine receptor A2a [2] = target: T1, Adenosine receptor A2a; assay: Displacement of [3H]NECA from Adenosine A2A receptor of rat striatal membranes; format: cell membranes, Membrane
# Adenosine receptor A1 [3] = target: T2, Adenosine receptor A1 (Rattus norvegicus, UniProt P25099); assay: Displacement of [3H]CCPA from adenosine A1 receptor of rat cortical membranes; format: cell membranes, Membrane
# T2 sequence (P25099 whole entry): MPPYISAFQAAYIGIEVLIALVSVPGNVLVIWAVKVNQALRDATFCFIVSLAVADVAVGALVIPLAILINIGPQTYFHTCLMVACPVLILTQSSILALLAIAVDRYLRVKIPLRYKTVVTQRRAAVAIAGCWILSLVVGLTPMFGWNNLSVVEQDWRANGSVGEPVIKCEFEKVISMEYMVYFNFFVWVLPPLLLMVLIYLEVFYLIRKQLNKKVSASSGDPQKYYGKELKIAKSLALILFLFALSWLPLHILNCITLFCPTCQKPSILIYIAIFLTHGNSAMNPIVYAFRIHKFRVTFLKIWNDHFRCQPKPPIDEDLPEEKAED
# Summary of the method: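 Rat brain cortical membranes at about 70 µg/mL protein, with 0.5 nM [3H]CCPA in 50 mM Tris-HCl pH 7.4, 23 °C for 90 min. Nonspecific binding was set with 10 µM 2-chloroadenosine. Bound ligand was collected by GF/B filtration and counted by scintillation. The test compound came from DMSO at 7–9 concentrations spanning 3 orders of magnitude. Three experiments were run, each in duplicate.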
# Adenosine receptor A1 [4] = target: T2, Adenosine receptor A1; assay: Displacement of [3H]DPCPX from adenosine A1 receptor of rat cortical membranes; format: cell membranes, Membrane
# Summary of the method: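 Run as the rat cortical membrane A1 assay (50 mM Tris-HCl pH 7.4, 23 °C, 90 min) but with [3H]DPCPX as radioligand. Nonspecific binding was set with 10 µM unlabeled DPCPX. Binding was measured without and with 100 µM GTP, and IC50 came from nonlinear regression. GTP shift is the IC50 with GTP divided by the IC50 without GTP. Two experiments were run, each in duplicate.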
# Adenosine receptor A1 [5] = target: T2, Adenosine receptor A1; assay: Displacement of [3H]R-PIA from adenosine A1 receptor of rat cortical membranes; format: cell membranes, Membrane
# Adenosine receptor A3 [6] = target: T3, Adenosine receptor A3 (Homo sapiens, UniProt P0DMS8); assay: Displacement of [3H]PSB-11 from human adenosine A3 receptor expressed in CHO cells; format: cell-based
# T3 sequence (P0DMS8 whole entry): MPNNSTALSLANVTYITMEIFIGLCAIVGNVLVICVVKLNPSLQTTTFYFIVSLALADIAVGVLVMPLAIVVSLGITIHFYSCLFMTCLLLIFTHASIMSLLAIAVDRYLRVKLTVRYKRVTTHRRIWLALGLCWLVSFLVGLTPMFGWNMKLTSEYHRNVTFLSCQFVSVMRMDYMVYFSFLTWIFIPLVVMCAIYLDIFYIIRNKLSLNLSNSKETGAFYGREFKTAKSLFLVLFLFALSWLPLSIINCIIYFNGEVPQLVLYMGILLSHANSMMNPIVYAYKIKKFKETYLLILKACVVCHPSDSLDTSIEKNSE
# Summary of the method: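 Membranes came from CHO cells stably expressing human A3AR. They were incubated with 0.5 nM [3H]PSB-11 in 50 mM Tris-HCl, pH 7.4, for 45 min, and 100 µM R-PIA defined nonspecific binding. Bound radioactivity was collected on GF/B filters and scintillation-counted. Seven to nine test concentrations were used; run twice, each in duplicate.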
# Adenosine receptor A3 [7] = target: T3, Adenosine receptor A3; assay: Inhibition of forskolin-stimulated cAMP accumulation in chinese hamster ovary cell membranes expressing human adenosine A3 receptor; format: functional, cell-based
# [8] = target: T4, Adenosine receptor A3 (Homo sapiens) (UniProt P0DMS8); assay: Percent efficacy for inhibition of human adenosine A3 receptor activity relative to NECA; format: functional
# T4 sequence (whole entry): T3 sequence (P0DMS8 whole entry)
# Adenosine receptor A2b [9] = target: T5, Adenosine receptor A2b (Homo sapiens, UniProt P29275); assay: Binding affinity towards human adenosine A2B receptor in VA13 fibroblasts as […] at 10 uM; Less than 10% inhibition; format: functional
# T5 sequence (P29275 whole entry): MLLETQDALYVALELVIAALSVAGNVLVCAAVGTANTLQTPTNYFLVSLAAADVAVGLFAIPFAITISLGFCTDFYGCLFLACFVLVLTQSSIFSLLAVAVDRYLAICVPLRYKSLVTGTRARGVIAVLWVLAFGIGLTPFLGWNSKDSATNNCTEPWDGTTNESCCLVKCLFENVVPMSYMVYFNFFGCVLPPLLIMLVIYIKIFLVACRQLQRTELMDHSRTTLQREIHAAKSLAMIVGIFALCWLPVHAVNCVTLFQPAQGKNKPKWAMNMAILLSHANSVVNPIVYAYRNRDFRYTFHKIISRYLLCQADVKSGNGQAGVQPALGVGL
# Adenosine receptor A2b [10] = target: T5, Adenosine receptor A2b; assay: Displacement of [3H]PSB-298 from human adenosine A2B receptor expressed in HEK293 cells at 10 uM; Less than 10% inhibition; format: cell-based
# Adenosine receptor A1 [11] = target: T2, Adenosine receptor A1; assay: Displacement of [3H]DPCPX from adenosine A1 receptor of rat cortical membranes without GTP; format: cell membranes, Membrane
# Summary of the method: (§1)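 Cortical A1 assay as for [3H]CCPA (50 mM Tris-HCl pH 7.4, 23 °C, 90 min, ~70 µg/mL protein) but with [3H]DPCPX as radioligand and 10 µM unlabeled DPCPX for nonspecific binding. Curves were run without and with 100 µM GTP and fitted by nonlinear regression to apparent IC50s. GTP shift = IC50(+GTP)/IC50(−GTP). Two experiments, each in duplicate.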
# Adenosine receptor A1 [12] = target: T2, Adenosine receptor A1; assay: Displacement of [3H]DPCPX from adenosine A1 receptor of rat cortical membranes with GTP; format: cell membranes, Membrane; summary of the method: as §1
# [13] = target: T6, Adenosine receptor A1 (Rattus norvegicus) (UniProt P25099); assay: Binding affinity against adenosine A1 receptor in the presence of GTP relative to the absence of GTP
# T6 sequence (whole entry): T2 sequence (P25099 whole entry)
# Adenosine receptor A1 [14] = target: T2, Adenosine receptor A1; assay: Displacement of [3H]CCPA from Adenosine A1 receptor of rat cortical membranes; format: cell membranes, Membrane
# Summary of the method: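 A1 binding used rat cortical membranes (ca. 70 µg/mL protein) with 0.5 nM [3H]CCPA in 50 mM Tris-HCl, pH 7.4, for 90 min at 23 °C. 10 µM 2-chloroadenosine defined nonspecific binding. Separation was by GF/B filtration and scintillation counting. Inhibition curves had seven to nine concentrations across 3 orders of magnitude; three separate experiments, each in duplicate.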
# Adenosine receptor A1 [15] = target: T2, Adenosine receptor A1; assay: Displacement of [3H]DPCPX from rat Adenosine A1 receptor of cortical membranes; format: cell membranes, Membrane; summary of the method: as §1
# Adenosine receptor A2b [16] = target: T5, Adenosine receptor A2b; assay: Displacement of [3H]PSB-298 from human adenosine A2B receptor expressed in HEK293 cells at 10 uM; format: cell-based
# T1 sequence (P30543 whole entry): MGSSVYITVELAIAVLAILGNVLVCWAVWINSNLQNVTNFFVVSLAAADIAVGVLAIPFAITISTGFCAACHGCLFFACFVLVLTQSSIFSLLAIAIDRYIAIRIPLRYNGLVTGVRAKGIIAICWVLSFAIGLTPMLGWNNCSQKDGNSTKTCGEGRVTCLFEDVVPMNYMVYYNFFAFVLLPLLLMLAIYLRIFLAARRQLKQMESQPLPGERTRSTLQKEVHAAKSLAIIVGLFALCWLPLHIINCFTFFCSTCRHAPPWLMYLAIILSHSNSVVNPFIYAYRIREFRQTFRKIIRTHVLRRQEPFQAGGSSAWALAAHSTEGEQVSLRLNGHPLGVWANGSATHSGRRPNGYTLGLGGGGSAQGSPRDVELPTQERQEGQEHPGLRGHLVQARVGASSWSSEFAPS
Structure (SMILES),Ki (Adenosine receptor A2a [1]) [µM],Ki (Adenosine receptor A2a [2]) [µM],Ki (Adenosine receptor A1 [3]) [µM],Ki (Adenosine receptor A1 [4]) [µM],Ki (Adenosine receptor A1 [5]) [µM],Ki (Adenosine receptor A3 [6]) [µM],IC50 (Adenosine receptor A3 [7]) [µM],Efficacy [8] [%],Ki (Adenosine receptor A2b [9]) [µM],Ki (Adenosine receptor A2b [10]) [µM],IC50 (Adenosine receptor A1 [11]) [µM],IC50 (Adenosine receptor A1 [12]) [µM],Ratio [13],Ki (Adenosine receptor A1 [14]) [µM],Ki (Adenosine receptor A1 [15]) [µM],Ki (Adenosine receptor A2b [16]) [µM]
CSC[C@H]1O[C@@H](n2cnc3c(N)ncnc32)[C@H](O)[C@@H]1O [METHYLTHIOADENOSINE],1.13,1.18,0.15,0.21,0.24,0.68,71,46,8.2,13.9,0.68,15.1,22.2,,,
CC(=O)O[C@]1(C(C)=O)CC[C@H]2[C@@H]3C=C(Cl)C4=CC(=O)[C@@H]5C[C@@H]5[C@]4(C)[C@H]3CC[C@@]21C [CYPROTERONE ACETATE],,,,,,,,,,,0.005,0.125,22.8,,,
Cn1cnc2c(N)ncnc21,,,,,,,,,,,12.5,14.7,1.2,,,
CO/C(=C\c1ccc(O)cc1)C(=O)O[C@@H]1[C@H](OC(=O)/C=C/c2c[nH]cn2)[C@@H](CSC)O[C@H]1n1cnc2c(N)ncnc21,17.1,,,,,6.94,6.7,56,,,23,143,6.2,3.26,9.45,> 10
